# Measured values from different studies.
# Lines come from different studies, so protocols differ.
# P2RY14: P2Y purinoceptor 14 (P2RY14, Homo sapiens, UniProt Q15391)
# Nuclear receptor subfamily 4 group A member 2: Nuclear receptor subfamily 4 group A member 2 (Homo sapiens, UniProt P43354)
Compound,target,test,system,setting,quantity,result
O=C(N[C@@H](Cc1c[nH]c2ccccc12)C(=O)O)C1c2ccccc2Oc2ccccc21,P2RY14,"cAMP, antagonist",HEK293,0.1 µM,inhibition,18.9%
O=C(O)C[C@H](O)C[C@H](O)/C=C/c1c(C2CC2)nc2ccccc2c1-c1ccc(F)cc1,Nuclear receptor subfamily 4 group A member 2,"thermal stability, DSF",,100 µM,ΔTm,-0.36 °C
COc1ccc2oc(-c3ccc4nc(N)oc4c3)c/c(=N\c3ccccc3NC(=O)CCN)c2c1,"Eukaryotic elongation factor 2 kinase (EEF2K, Homo sapiens, UniProt O00418)",binding,,1 µM,remaining binding,101%
COC(=O)c1cn(C)c2ccc(-c3cccnc3)cc12,Nuclear receptor subfamily 4 group A member 2,"thermal stability, DSF",,100 µM,ΔTm,-0.46 °C
CCCCC(=O)Nc1ccc(-c2ccc3ncn(CCC)c(=O)c3c2)cn1,"Ribosomal protein S6 kinase alpha-4, N-terminal kinase domain (RPS6KA4, Homo sapiens, UniProt O75676)","binding, competition with immobilised ligand",,0.5 µM,remaining binding,89%
NC/C(=C\F)COc1cccc(Cn2c(=S)[nH]c(=O)c3[nH]cnc32)c1,"Eosinophil peroxidase (Homo sapiens, UniProt P11678)","enzyme activity, inhibitor",,5 µM,remaining activity,149%
N#Cc1ccc(NC(=O)Nc2ccccc2)cc1,"TGF-beta receptor type-1 (TGFBR1, Homo sapiens, UniProt P36897)","cell-free assay, competition with immobilised ligand",,25 µM,remaining binding,81%
C1=C/COCc2cc(ccc2OCCN2CCCC2)Nc2nccc(n2)-c2cccc(c2)COC/1,"Mitogen-activated protein kinase kinase kinase 1 (MAP3K1, Homo sapiens, UniProt Q13233)",binding,,0.1 µM,remaining binding,100%
CCOC(=O)[C@H](Cc1c[nH]c2ccccc12)NC(=O)COc1ccc(C)cc1,P2RY14,"cAMP, antagonist",HEK293,0.1 µM,inhibition,-48.9%
CC(C)n1c(/C=C/C(O)CC(O)CC(=O)O)c(-c2ccc(F)cc2)c2ccccc21 (stereo not shown),Nuclear receptor subfamily 4 group A member 2,"thermal stability, DSF",,100 µM,ΔTm,-0.62 °C
O=Cc1ccc(OCC(=O)N[C@@H](Cc2c[nH]c3ccccc23)C(=O)O)cc1,P2RY14,"cAMP, antagonist",HEK293,0.1 µM,inhibition,58.7%
CNC(=O)c1ccccc1Nc1nc(Nc2ccc(CO)nc2)ncc1Cl,"Interleukin-1 receptor-associated kinase 4 (IRAK4, Homo sapiens, UniProt Q9NWZ3)","enzyme activity, inhibitor, radiometric",,1 µM,remaining activity,1.87%
C#Cc1cc(-c2cc(Nc3nc(N[C@@H](C)c4ccc(F)cn4)ncc3Cl)n[nH]2)ccc1C=O,"Ribosomal protein S6 kinase alpha-4 (RPS6KA4, Homo sapiens, UniProt O75676)","enzyme activity, inhibitor",,0.2 µM,inhibition,8.79%
O=C(N[C@@H](Cc1c[nH]c2ccccc12)C(=O)O)c1ccco1,P2RY14,"cAMP, antagonist",HEK293,0.1 µM,inhibition,73.6%
COc1cccc2c(Nc3ccc4[nH]c(C(=O)N/N=C/c5ccc(SC)cc5)cc4c3)cc(C)nc12,Nuclear receptor subfamily 4 group A member 2,"thermal stability, DSF",,100 µM,ΔTm,0.02 °C
Cc1cc(O)c(-c2ccc([C@@H](C)CN(C)C)cc2)c2c1[nH]c(=O)c1sccc12,"Microtubule-associated serine/threonine-protein kinase 4 (MAST4, Homo sapiens, UniProt O15021)","enzyme activity, inhibitor",,0.1 µM,inhibition,2%
CC(C)OC(=O)[C@H](Cc1c[nH]c2ccccc12)NC(=O)COc1ccc(Cl)cc1,P2RY14,"cAMP, antagonist",HEK293,0.1 µM,inhibition,39.6%
CCCCCCCC(=O)c1cc(OC)c(OC)c(OC)c1CC(=O)OCC,Nuclear receptor subfamily 4 group A member 2,"thermal stability, DSF",,100 µM,ΔTm,-1.02 °C
C[C@]1(O)CCCN(c2nc(Nc3ccc(S(=O)(=O)N[C@H]4CC[C@H](CN5CCN(c6ccc(C7CCC(=O)NC7=O)cc6F)CC5)CC4)cc3Cl)ncc2C(F)(F)F)C1 (stereo partly shown),"Serine/threonine-protein kinase ULK1 (ULK1, Homo sapiens, UniProt O75385)","binding, competition with immobilised ligand",,1 µM,remaining binding,32%
